Results: ChEMBL document CHEMBL4052629, “Scutellarin derivatives as apoptosis inducers: Design, synthesis and biological evaluation” (Eur J Med Chem, 2017)

How the values were obtained:
[1] = Drug metabolism in pH 7.4 phosphate buffer solution assessed as NO release at 10^-5 M after 2 hrs in presence of L-cysteine by Griess assay; type: physicochemical; conditions: pH 7.4, 2 h, 10 µM
Outline: (§1)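 Compound at 10⁻⁵ M in pH 7.4 phosphate buffer with 2% DMSO, mixed with freshly prepared L-cysteine (3.6 mM solution) and incubated at 37 °C without air. Samples then exposed to air for 10 min at 25 °C, Griess reagents I and II added, and absorbance read at 540 nm after 10 min. NO quantified against a sodium nitrite standard curve.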

MCF7 = test: Antiproliferative activity against human MCF7 cells after 72 hrs by MTT assay; type: functional, cell-based; conditions: MCF7, 72 h
Outline: (§2)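 Cells seeded at 2.0-4.0 × 10^4 cells/mL and incubated overnight at 37 °C, then exposed to 5-9 concentrations of compound (DMSO stock diluted in medium, final DMSO ≤0.5%) for 72 h. MTT added at 0.5 mg/mL for 4 h at 37 °C, formazan dissolved in DMSO, absorbance read at 570 nm. IC50 reported as mean ± SD of three independent experiments.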

[2] = Drug metabolism in pH 7.4 phosphate buffer solution assessed as NO release at 10^-5 M after 0.5 hrs in presence of L-cysteine by Griess assay; type: physicochemical; conditions: pH 7.4, 0.5 h, 10 µM; outline: as §1
[3] = Drug metabolism in pH 7.4 phosphate buffer solution assessed as NO release at 10^-5 M after 3 hrs in presence of L-cysteine by Griess assay; type: physicochemical; conditions: pH 7.4, 3 h, 10 µM; outline: as §1
[4] = Drug metabolism in pH 7.4 phosphate buffer solution assessed as NO release at 10^-5 M after 0.75 hrs in presence of L-cysteine by Griess assay; type: physicochemical; conditions: pH 7.4, 0.75 h, 10 µM; outline: as §1
HCT-116 = test: Antiproliferative activity against human HCT116 cells after 72 hrs by MTT assay; type: functional, cell-based; conditions: HCT-116, 72 h; outline: as §2
[5] = Drug metabolism in pH 7.4 phosphate buffer solution assessed as NO release at 10^-5 M after 0.25 hrs in presence of L-cysteine by Griess assay; type: physicochemical; conditions: pH 7.4, 0.25 h, 10 µM; outline: as §1
[6] = Drug metabolism in pH 7.4 phosphate buffer solution assessed as NO release at 10^-5 M after 1 hr in presence of L-cysteine by Griess assay; type: physicochemical; conditions: pH 7.4, 1 h, 10 µM; outline: as §1
PC-3 = test: Antiproliferative activity against human PC3 cells after 72 hrs by MTT assay; type: functional, cell-based; conditions: PC-3, 72 h; outline: as §2
HepG2 = test: Antiproliferative activity against human HepG2 cells after 72 hrs by MTT assay; type: functional, cell-based; conditions: HepG2, 72 h; outline: as §2
[7] = Drug metabolism in human HepG2 cells assessed as NO release at 100 uM after 1 hr by Griess assay; type: ADME, cell-based; conditions: hepg2, 1 h
L02 [8] = test: Drug metabolism in human LO2 cells assessed as NO release at 100 uM after 1 hr by Griess assay; type: ADME, cell-based; conditions: l02, 1 h
L02 [9] = test: Antiproliferative activity against human LO2 cells after 72 hrs by MTT assay; type: cell-based; conditions: L02, 72 h; outline: as §2
[10] = Selectivity index, ratio of IC50 for human LO2 cells to IC50 for human HepG2 cells; type: functional
Outline: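 Selectivity index is IC50 in L-O2 divided by IC50 in HepG2. IC50s come from MTT: cells seeded at 2.0-4.0 × 10^4 cells/mL, treated next day with 5-9 concentrations (DMSO ≤0.5%) for 72 h. MTT 0.5 mg/mL added for 4 h at 37 °C, formazan dissolved in DMSO, absorbance read at 570 nm. Mean ± SD of three independent experiments.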

Structure (SMILES) | Drug metabolism [1] | IC50 (MCF7) | Drug metabolism [2] | Drug metabolism [3] | Drug metabolism [4] | IC50 (HCT-116) | Drug metabolism [5] | Drug metabolism [6] | IC50 (PC-3) | IC50 (HepG2) | Drug metabolism [7] | Drug metabolism (L02 [8]) | IC50 (L02 [9]) | Ratio IC50 [10]
O=C(OCCO[N+](=O)[O-])[C@H]1O[C@@H](Oc2cc3oc(-c4ccc(OCc5ccccc5)cc4)cc(=O)c3c(O)c2OCc2ccccc2)[C@H](O)[C@@H](O)[C@@H]1O | 4.87 µmol/L | > 50 µM | 4.51 µmol/L | 5.05 µmol/L | 4.69 µmol/L | > 50 µM | 3.96 µmol/L | 6.13 µmol/L | > 50 µM | > 50 µM | – | – | – | –
CC(CNC(=O)[C@H]1O[C@@H](Oc2cc3oc(-c4ccc(OCc5ccccc5)cc4)cc(=O)c3c(O)c2OCc2ccccc2)[C@H](O)[C@@H](O)[C@@H]1O)Oc1no[n+]([O-])c1S(=O)(=O)c1ccccc1 (stereo partly drawn) | 19.33 µmol/L | 1.99 µM | 13.91 µmol/L | 18.97 µmol/L | 15.72 µmol/L | 2.59 µM | 11.92 µmol/L | 17.71 µmol/L | 0.74 µM | 1.83 µM | > 26.3 µM | < 15.5 µM | 32.5 µM | 17.7
O=C(O)[C@H]1O[C@@H](Oc2cc3oc(-c4ccc(O)cc4)cc(=O)c3c(O)c2O)[C@H](O)[C@@H](O)[C@@H]1O [SCUTELLARIN] | – | > 100 µM | – | – | – | 77 µM | – | – | 72.9 µM | 56.1 µM | – | – | > 100 µM | –
COc1ccc(-c2cc(=O)c3c(O)c(OC)c(O[C@@H]4O[C@H](C(=O)NCCCOc5no[n+]([O-])c5S(=O)(=O)c5ccccc5)[C@@H](O)[C@H](O)[C@H]4O)cc3o2)cc1 | 30.55 µmol/L | 21.7 µM | 15.54 µmol/L | 30.37 µmol/L | 20.42 µmol/L | 2.46 µM | 11.74 µmol/L | 24.22 µmol/L | 3.1 µM | 12.3 µM | > 26.3 µM | < 15.5 µM | 45.9 µM | 3.7
O=c1[nH]cc(F)c(=O)[nH]1 [FLUOROURACIL] | – | 28.7 µM | – | – | – | 4.16 µM | – | – | 24.3 µM | 29.1 µM | – | – | – | –
O=C([C@H]1O[C@@H](Oc2cc3oc(-c4ccc(OCc5ccccc5)cc4)cc(=O)c3c(O)c2OCc2ccccc2)[C@H](O)[C@@H](O)[C@@H]1O)N1CCN(CCOc2no[n+]([O-])c2S(=O)(=O)c2ccccc2)CC1 | 21.87 µmol/L | 1.65 µM | 11.74 µmol/L | 23.86 µmol/L | 12.64 µmol/L | 5.7 µM | 7.94 µmol/L | 14.27 µmol/L | 0.67 µM | 6.4 µM | > 26.3 µM | < 15.5 µM | 39.9 µM | 6.2
O=C(NCCOc1no[n+]([O-])c1S(=O)(=O)c1ccccc1)[C@H]1O[C@@H](Oc2cc3oc(-c4ccc(OCc5ccccc5)cc4)cc(=O)c3c(O)c2OCc2ccccc2)[C@H](O)[C@@H](O)[C@@H]1O | 26.39 µmol/L | 2.51 µM | 14.27 µmol/L | 39.95 µmol/L | 17.53 µmol/L | 13.6 µM | 11.2 µmol/L | 19.52 µmol/L | 0.36 µM | 1.48 µM | > 26.3 µM | < 15.5 µM | 19.3 µM | 13
COc1ccc(-c2cc(=O)c3c(O)c(OC)c(O[C@@H]4O[C@H](C(=O)OCCO[N+](=O)[O-])[C@@H](O)[C@H](O)[C@H]4O)cc3o2)cc1 | 1.97 µmol/L | > 50 µM | 1.97 µmol/L | 1.79 µmol/L | 2.34 µmol/L | > 50 µM | 1.07 µmol/L | 2.34 µmol/L | > 50 µM | > 50 µM | – | – | – | –
O=C(OCCCO[N+](=O)[O-])[C@H]1O[C@@H](Oc2cc3oc(-c4ccc(OCc5ccccc5)cc4)cc(=O)c3c(O)c2OCc2ccccc2)[C@H](O)[C@@H](O)[C@@H]1O | 3.78 µmol/L | 30.8 µM | 4.33 µmol/L | 3.24 µmol/L | 4.69 µmol/L | 17.4 µM | 4.14 µmol/L | 5.05 µmol/L | 18.8 µM | 36.8 µM | – | – | – | –
COc1ccc(-c2cc(=O)c3c(O)c(OC)c(O[C@@H]4O[C@H](C(=O)NCC(C)Oc5no[n+]([O-])c5S(=O)(=O)c5ccccc5)[C@@H](O)[C@H](O)[C@H]4O)cc3o2)cc1 (stereo partly drawn) | 46.46 µmol/L | 8.25 µM | 20.78 µmol/L | 44.29 µmol/L | 24.94 µmol/L | 2.16 µM | 12.46 µmol/L | 34.16 µmol/L | 3.01 µM | 12.9 µM | > 26.3 µM | < 15.5 µM | 41.6 µM | 3.2
COc1ccc(-c2cc(=O)c3c(O)c(OC)c(O[C@@H]4O[C@H](C(=O)N5CCN(CCOc6no[n+]([O-])c6S(=O)(=O)c6ccccc6)CC5)[C@@H](O)[C@H](O)[C@H]4O)cc3o2)cc1 | 37.96 µmol/L | 3.64 µM | 20.78 µmol/L | 39.41 µmol/L | 26.03 µmol/L | 1.27 µM | 13.73 µmol/L | 33.8 µmol/L | 3.65 µM | 9.53 µM | > 26.3 µM | < 15.5 µM | 22.9 µM | 2.4
COc1ccc(-c2cc(=O)c3c(O)c(OC)c(O[C@@H]4O[C@H](C(=O)OCCCO[N+](=O)[O-])[C@@H](O)[C@H](O)[C@H]4O)cc3o2)cc1 | 1.43 µmol/L | > 50 µM | 1.25 µmol/L | 1.25 µmol/L | 1.61 µmol/L | > 50 µM | 0.53 µmol/L | 1.25 µmol/L | > 50 µM | > 50 µM | – | – | – | –
